Laboratory results published in ChEMBL document CHEMBL4130564, “Indolylalkyltriphenylphosphonium Analogues Are Membrane-Depolarizing Mycobactericidal Agents” (ACS Med Chem Lett, 2017).
Calls of active or inactive are those of the source. The rule behind the calls is not given here.

How the values were obtained:
[1] = test system: Mycobacterium tuberculosis; assay: Antibacterial activity against Mycobacterium bovis BCG ATCC 35734 after 5 days by broth dilution method; assay type: functional; conditions: BCG str. ATCC 35743, 120 h
Procedure, shortened: (§1)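 Broth dilution; growth read by turbidity; MIC50 and MIC90 are the concentrations reducing growth by 50% and 90% relative to untreated controls; average of two or more separate determinations.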

Lipid bilayer [2] = assay: Binding affinity to DMPG vesicles assessed as change in enthalpy at 2 mM by differential scanning calorimetric analysis (reference value: -20.63 kJ/mol)
Procedure, shortened: (§2)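 Compound-loaded vesicles of negatively charged dimyristoylphosphatidylglycerol, used as a bacterial membrane surrogate, were scanned by differential scanning calorimetry. The gel-to-liquid melting endotherm was read for melting temperature (Tm) and calorimetric enthalpy (ΔH).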

Lipid bilayer [3] = assay: Binding affinity to DMPG vesicles assessed as melting transition temperature by differential scanning calorimetric analysis (reference value: 21.09 to 23.28 degC)
Lipid bilayer [4] = assay: Binding affinity to DMPG vesicles assessed as increase in melting transition temperature by differential scanning calorimetric analysis; procedure, shortened: as §2
Vero C1008 = assay: Cytotoxicity against African green monkey Vero E6 cells assessed as reduction in cell viability after 48 hrs by cell titre 96 aqueous one solution-based assay; conditions: Chlorocebus sabaeus, Vero C1008, 48 h
Procedure, shortened: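 Vero cell viability was compared with untreated control cells. IC50 was taken as the concentration giving 50% loss of viability, averaged over two or more separate determinations.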

[5] = test system: Mycobacterium tuberculosis; assay: Bactericidal activity against Mycobacterium bovis BCG ATCC 35734 assessed as suppression of reductive capacity by measuring decrease in formazan formation after 0.5 to 1 hr by MTT reduction assay; assay type: functional, organism-based; conditions: BCG str. ATCC 35743
Procedure, shortened: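 BCG cultures exposed to 0.2–100 μM for 30 min and 1 h, then MTT added; formazan production read at 595 nm against drug-free basal absorbance; CCCP 100 μM reference; representative of two independent experiments.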

[6] = test system: Mycobacterium tuberculosis; assay: Bactericidal activity against Mycobacterium bovis BCG ATCC 35734 assessed as reduction in oxygen consumption at 10 times MIC90 after 1 hr by methylene blue-based assay; assay type: functional, organism-based; conditions: BCG str. ATCC 35743
[7] = test system: Mycobacterium tuberculosis; assay: Bactericidal activity against Mycobacterium bovis BCG ATCC 35734 assessed as reduction in colony forming units after 5 days; assay type: functional, BCG str. ATCC 35743; conditions: for MBC: Mycobacterium tuberculosis, BCG ATCC 35734, 120 h, read-out: MBC99.9
[8] = test system: Mycobacterium tuberculosis; assay: Bactericidal activity against Mycobacterium bovis BCG ATCC 35734 assessed as increase in propidium iodide uptake at 6 uM after 1 to 5 days by flow cytometry; assay type: functional, organism-based; conditions: BCG str. ATCC 35743
[9] = test system: Mycobacterium tuberculosis; assay: Bactericidal activity against Mycobacterium bovis BCG ATCC 35734 assessed as reduction in oxygen consumption at 15 times MIC90 after 1 hr by methylene blue-based assay; assay type: functional, organism-based; conditions: BCG str. ATCC 35743
[10] = test system: Mycobacterium tuberculosis; assay: Bactericidal activity against Mycobacterium bovis BCG ATCC 35734 assessed as reduction in colony forming units at 6 uM after 1 to 5 days by time kill assay; assay type: functional, organism-based; conditions: BCG str. ATCC 35743
[11] = test system: Mycobacterium tuberculosis; assay: Bactericidal activity against Mycobacterium bovis BCG ATCC 35734 assessed as reduction in oxygen consumption at 5 times MIC90 after 1 hr by methylene blue-based assay; assay type: functional, organism-based; conditions: BCG str. ATCC 35743
[12] = test system: Mycobacterium tuberculosis; assay: Bactericidal activity against Mycobacterium bovis BCG ATCC 35734 assessed as reduction in membrane potential by measuring red to green fluorescent ratio at 24 uM measured after 1 to 5 days by DiOC2-dye based fluorescence assay; assay type: functional, organism-based; conditions: BCG str. ATCC 35743
Procedure, shortened: (§3)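 Membrane potential in treated BCG cultures tracked as DiOC2 red/green fluorescence ratio over extended exposure of 1, 3 and 5 days.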

[13] = test system: Mycobacterium tuberculosis; assay: Bactericidal activity against Mycobacterium bovis BCG ATCC 35734 assessed as cell elongation at 24 uM after 1 to 5 days by acid-fast staining-based light microscopy; assay type: functional, organism-based; conditions: BCG str. ATCC 35743
[14] = test system: Mycobacterium tuberculosis; assay: Bactericidal activity Mycobacterium bovis BCG ATCC 35734 assesses as cell death at 15 times MIC90 after 1 hr in presence of methylene blue; assay type: functional, organism-based; conditions: BCG str. ATCC 35743
[15] = test system: Mycobacterium tuberculosis; assay: Antibacterial activity against Mycobacterium tuberculosis H37Rv ATCC 27294 after 7 days by broth dilution method; assay type: functional; conditions: H37Rv ATCC 27294, 168 h; procedure, shortened: as §1
[16] = test system: Mycobacterium tuberculosis; assay: Bactericidal activity against Mycobacterium bovis BCG ATCC 35734 assessed as reduction in membrane potential by measuring red to green fluorescent ratio at 24 uM measured at 20 mins to 3 hrs by DiOC2-dye based fluorescence assay; assay type: functional, organism-based; conditions: BCG str. ATCC 35743
[17] = Hemolytic activity against human RBC after 1 hr; assay type: ADME, cell-based, Erythrocyte; conditions: human red blood cells (erythrocytes)
Procedure, shortened: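 Human red blood cells were exposed to compound, and lysis was scaled against Triton X-100 (2% v/v), taken as 100% hemolysis. HC50 was the concentration lysing 50% of cells, averaged over two or more separate determinations.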

[18] = test system: Mycobacterium tuberculosis; assay: Bactericidal activity against Mycobacterium bovis BCG ATCC 35734 assessed as reduction in colony forming units at 1.6 uM after 1 to 5 days by time kill assay; assay type: functional, organism-based; conditions: BCG str. ATCC 35743
[19] = test system: Mycobacterium tuberculosis; assay: Bactericidal activity against Mycobacterium bovis BCG ATCC 35734 assessed as increase in propidium iodide uptake at 1.6 uM after 1 to 5 days by flow cytometry; assay type: functional, organism-based; conditions: BCG str. ATCC 35743
[20] = test system: Mycobacterium tuberculosis; assay: Bactericidal activity against Mycobacterium bovis BCG ATCC 35734 assessed as reduction in membrane potential by measuring red to green fluorescent ratio at 12 uM measured at 20 mins to 3 hrs by DiOC2-dye based fluorescence assay; assay type: functional, organism-based; conditions: BCG str. ATCC 35743
[21] = test system: Mycobacterium tuberculosis; assay: Bactericidal activity against Mycobacterium bovis BCG ATCC 35734 assessed as cell elongation at 12 uM after 1 to 5 days by acid-fast staining-based light microscopy; assay type: functional, organism-based; conditions: BCG str. ATCC 35743
[22] = test system: Mycobacterium tuberculosis; assay: Bactericidal activity against Mycobacterium bovis BCG ATCC 35734 assessed as reduction in membrane potential by measuring red to green fluorescent ratio at 12 uM measured after 1 to 5 days by DiOC2-dye based fluorescence assay; assay type: functional, organism-based; conditions: BCG str. ATCC 35743; procedure, shortened: as §3

With `O=[N+]([O-])c1ccc2c(ccn2CCCCC[P+](c2ccccc2)(c2ccccc2)c2ccccc2)c1` the MIC50 [1] was 3 µM and the MIC90 [1] was 5 µM.
For `O=[N+]([O-])c1ccc2ccn(CCCCC[P+](c3ccccc3)(c3ccccc3)c3ccccc3)c2c1`, the MIC50 [1] was 3 µM and the MIC90 [1] was 4 µM.
For `O=[N+]([O-])c1ccc2c(ccn2CCC[P+](c2ccccc2)(c2ccccc2)c2ccccc2)c1`, the MIC50 [1] was 9 µM and the MIC90 [1] was 12 µM.
For `CCCn1ccc2cc(F)ccc21`, the deltaH (Lipid bilayer [2]) was -4.77 kcal/mol, the Tm (Lipid bilayer [3]) was 20.1 °C and the MIC50 [1] was over 50 µM. The MIC90 [1] was over 50 µM.
For `COc1ccc2c(ccn2CCC[P+](c2ccccc2)(c2ccccc2)c2ccccc2)c1`, the MIC50 [1] was 10 µM and the MIC90 [1] was 23 µM.
Work on `COc1ccc2ccn(CCC[P+](c3ccccc3)(c3ccccc3)c3ccccc3)c2c1` yielded an MIC50 [1] of 7 µM and an MIC90 [1] of 15 µM.
For `O=[N+]([O-])c1cccc2ccn(CCCCC[P+](c3ccccc3)(c3ccccc3)c3ccccc3)c12`, the MIC50 [1] was 1 µM and the MIC90 [1] was 2 µM.
Compound `Fc1ccc2ccn(CCC[P+](c3ccccc3)(c3ccccc3)c3ccccc3)c2c1` has an MIC50 [1] of 6 µM and an MIC90 [1] of 12 µM.
In the case of `Fc1ccc2ccn(CCCCC[P+](c3ccccc3)(c3ccccc3)c3ccccc3)c2c1`, the MIC50 [1] is reported as 3 µM and the MIC90 [1] is reported as 5 µM.
For `O=[N+]([O-])c1cccc2c1ccn2CCCCC[P+](c1ccccc1)(c1ccccc1)c1ccccc1.[I-]`, the ΔTm (Lipid bilayer [4]) was 1 °C, the IC50 (Vero C1008) was 36 µM and the Activity [5] was “Dose-dependent effect”. For the same compound, the MIC50 [1] was 2 µM, the MIC90 [1] was 3 µM and the Activity [6] was “Active”. The MBC99 [7] was 3 µM, the MBC [7] was 6 µM and the Activity [8] was “Active”. For the same compound, the Activity [9] was “Active”, the Activity [10] was “Active” and the Activity [11] was “inactive”. The Activity [12] was “Active”, the Activity [13] was “Active” and the Activity [14] was “Toxic”. For the same compound, the MIC50 [15] was 4 µM, the MIC90 [15] was 6 µM and the Activity [16] was “Active”. The HC50 at 1 h [17] was 196 µM.
`Fc1cccc2ccn(CCCCC[P+](c3ccccc3)(c3ccccc3)c3ccccc3)c12` gave an MIC50 [1] of 3 µM and an MIC90 [1] of 6 µM.
Work on `c1ccc([P+](CCCCCn2ccc3ccccc32)(c2ccccc2)c2ccccc2)cc1` yielded an MIC50 [1] of 4.3 µM and an MIC90 [1] of 6.3 µM.
Compound `CCC[P+](c1ccccc1)(c1ccccc1)c1ccccc1` has a deltaH (Lipid bilayer [2]) of -2.74 kcal/mol, a Tm (Lipid bilayer [3]) of 21.1 to 23.2 °C and an MIC50 [1] of over 50 µM. It also gave an MIC90 [1] of over 50 µM.
In the case of `NNC(=O)c1ccncc1`, the Activity [18] is reported as “Active” and the Activity [19] is reported as “inactive”.
Compound `COc1cccc2c1ccn2CCCCC[P+](c1ccccc1)(c1ccccc1)c1ccccc1` has an MIC50 [1] of 3 µM and an MIC90 [1] of 5 µM.
Work on `CCCCCCCCCC[P+](c1ccccc1)(c1ccccc1)c1ccccc1` yielded an MIC50 [1] of 3.9 µM and an MIC90 [1] of 6 µM.
In the case of `COc1cccc2ccn(CCCCC[P+](c3ccccc3)(c3ccccc3)c3ccccc3)c12.[I-]`, the ΔTm (Lipid bilayer [4]) is reported as 1 °C, the IC50 (Vero C1008) is reported as 18 µM and the Activity [20] is reported as “Active”. For the same compound, the Activity [5] was “Dose-dependent effect”, the MIC50 [1] was 2 µM and the MIC90 [1] was 3 µM. The Activity [6] was “Active”, the MBC99 [7] was 3 µM and the MBC [7] was 6 µM. For the same compound, the Activity [8] was “Active”, the Activity [9] was “Active” and the Activity [21] was “Active”. The Activity [10] was “Active”, the Activity [11] was “inactive” and the Activity [14] was “Toxic”. For the same compound, the MIC50 [15] was 2 µM, the MIC90 [15] was 6 µM and the Activity [22] was “Active”. For the same compound, the HC50 at 1 h [17] was over 300 µM.
With `CCCCCn1ccc2cccc(OC)c21` the Activity [5] was “inactive”, the MIC50 [1] was over 50 µM and the MIC90 [1] was over 50 µM. The Activity [16] was “inactive”.
